{"source": "paper PMC7541604", "about": "(Clinical cancer research : an official journal of the …, 2020)", "type_in_all_cases": "in vivo, human", "key": {"[1]": {"experiment": "PET/CT tracer biodistribution in normal organs", "outline": "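Patients received 201±12 MBq tracer IV, with SSKI taken ≥2 h before and daily for two weeks. PET-CT ran skull vertex to proximal thighs at 3-4 and 20-24 h post-injection, with CT for attenuation correction and anatomic localization. Mean SUV was measured in normal organs, including aortic blood pool, humerus, axial skeleton and brain, at 4 and 24 h (n=30).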"}, "[2]": {"test_system": "tumor epichaperome formations (epichaperome/HSP90)", "experiment": "124I-PU-H71 PET/CT tumor imaging in cancer patients", "outline": "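Adults with solid malignancy or lymphoma received 201±12 MBq tracer IV over 1-2 min, no contrast, with SSKI thyroid blockade. PET-CT was done at 3-4 and 20-24 h post-injection, with 45-60 min emission and OSEM reconstruction (decay, attenuation, scatter corrected). The highest-SUV tumor per patient gave SUVpeak (mean voxel SUV in the 1-cm3 sphere of highest uptake, mass-normalized). Tumor:bloodpool and tumor:muscle ratios were compared at 4 vs 24 h by Wilcoxon signed-rank.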"}, "[3]": {"experiment": "Plasma radioHPLC analysis of tracer metabolism", "details": "for Relative amount in plasma supernatant, GM: % of total activity of identified radioHPLC peaks"}, "[4]": {"experiment": "Clinical safety monitoring incl. serum TSH", "details": "microdose tracer 201±12 MBq, <25 μg IV, n=30 patients", "outline": "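Microdose tracer was given IV after seven drops SSKI orally ≥2 h pre-injection, repeated daily for two weeks. Serum TSH was measured <1 week pre-injection as baseline and again 6-12 months post-injection. Toxicity signs and symptoms were checked at each imaging time-point, and patients reported adverse symptoms over the following 30 days.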"}, "[5]": {"experiment": "Whole blood and plasma radioassay of tracer clearance", "outline": "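Tracer was injected IV over 1-2 min and blood drawn through a separate peripheral line at 10, 20 and 30 min and 1-2 or 3-4 h, plus 20-24 h in a subset (n=7). Whole blood and/or plasma were radioassayed by well counter. α and β half-lives came from biexponential fits, summarized as geometric mean. Plasma exposure was expressed as %ID·g·h/mL from 10 min to 4 h.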"}, "[6]": {"experiment": "PET-derived urinary and biliary tracer excretion", "outline": "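Serial PET, with bisacodyl 15 mg orally on three nights post-injection: at each time-point, 3D VOIs measured total activity in the urinary bladder and in the hepatobiliary tree plus bowel. Tracer lost by voiding or defecation was tracked from whole-FOV activity on decay-corrected serial scans, normalized to total activity on the initial scan immediately post-injection.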"}, "[7]": {"details": "4 hours post-injection, across patient population"}, "[8]": {"details": "one table row per patient, PET 4 h post-injection"}, "[9]": {"details": "one table row per patient, PET 24 h post-injection"}, "[10]": {"details": "patients, IV bolus, geometric mean"}}, "note": "Where “and” joins values, the source holds several entries; their conditions need not be identical. Equal entries are not always repeated.", "data": [{"smiles": "CC(C)NCCCn1c(Sc2cc3c(cc2I)OCO3)nc2c(N)ncnc21", "note": "[^124I-PU-H71]", "values": [{"measurement": "Brain uptake", "setting": "[1]; PET", "result": "scant"}, {"measurement": "24-hour bloodpool SUV", "setting": "[1]; average/SD, 24 hours post-injection", "result": "0.2 ±0.1"}, {"measurement": "Tumor:bloodpool ratio of radiotracer concentrations, average/SD", "setting": "[2]; [7]", "result": "3.2± 3.0"}, {"measurement": "Tumor:bloodpool ratio of radiotracer concentrations, maximum", "setting": "[2]; [7]", "result": "up to 14.4"}, {"measurement": "Tumor:bloodpool SUV ratio", "setting": "[2]; 24 h, person, stage IV pancreatic cancer (Fig. 1)", "result": 19.8}, {"measurement": "Tumor:bloodpool ratio of radiotracer concentrations, average/SD", "setting": "[2]; 24 hours post-injection, across patient population", "result": "3.9 ± 4.4"}, {"measurement": "24-hour tumor SUV average/SD", "setting": "[2]; between patients", "result": "0.9 ± 0.8"}, {"measurement": "24-hour tumor SUV coefficient of variation", "setting": "[2]; between patients", "result": 88.9, "unit": "%"}, {"measurement": "24-hour tumor SUV range", "setting": "[2]; between patients", "result": "0.1-3.8"}, {"measurement": "Patients in whom PU-H71-avid tumors were detected", "setting": "[2]; n=26 evaluable patients, PET at 24 h", "result": 58, "unit": "%"}, {"measurement": "T:B 4 h (tumor:blood pool SUVpeak ratio)", "setting": "[2]; [8]", "result": "1.8 and 3.1 and 14.4 and 6.1 and 1.5 and 1.2 and 2.2 and 2.7 and 0.9 and 5.0 and 2.5 and 4.2 and 1.6 and 1.3 and 2.9 and 2.1 and 9.6 and 1.7 and 3.6"}, {"measurement": "T:M 4 h (tumor:muscle SUV ratio)", "setting": "[2]; [8]", "result": "1.8 and 6.0 and 22.0 and 5.1 and 2.1 and 1.2 and 2.8 and 1.9 and 2.4 and 5.3 and 2.0 and 1.0 and 5.4 and 4.0 and 3.3 and 5.2 and 3.0 and 3.8 and 1.5 and 7.7 and 2.7 and 4.9"}, {"measurement": "Tumor SUV 4 h (SUVpeak)", "setting": "[2]; [8]", "result": "1.1 and 1.6 and 11.0 and 2.5 and 0.64 and 0.8 and 0.7 and 0.9 and 3.4 and 1.7 and 3.2 and 2.1 and 1.3 and 1.8 and 2.7 and 1.5 and 2.2 and 1.2"}, {"measurement": "T:B 24 h (tumor:blood pool SUVpeak ratio)", "setting": "[2]; [9]", "result": "1.0 and 5.6 and 13.1 and 1.7 and 4.0 and 0.6 and 3.0 and 1.2 and 3.2 and 0.9 and 5.1 and 2.4 and 19.8 and 0.7 and 1.8 and 1.3 and 3.6 and 5.9 and 2.3 and 7.8 and 4.8"}, {"measurement": "T:M 24 h (tumor:muscle SUV ratio)", "setting": "[2]; [9]", "result": "1.6 and 11.2 and 20.0 and 8.0 and 6.7 and 1.2 and 6.0 and 2.3 and 1.5 and 6.4 and 1.0 and 1.1 and 8.8 and 2.1 and 6.2 and 2.5 and 4.6 ^****** and 1.4 and 3.3 and 5.6 and 5.2 and 17.5 and 1.3 and 5.1"}, {"measurement": "Tumor SUV 24 h (SUVpeak)", "setting": "[2]; [9]", "result": "0.3 and 0.6 and 3.8 and 0.8 and 0.4 and 0.1 and 0.2 and 1.0 and 0.7 and 1.8 and 1.1 and 1.6 and 0.5 and 1.3 and 0.9 and 2.1 and 1.5"}, {"measurement": "Decrease of tumor SUV between 4 to 24 hours", "setting": "[2]; overall", "result": "1.0±1.4", "unit": "SUV units"}, {"measurement": "Decrease of tumor SUV between 4 to 24 hours, range", "setting": "[2]; overall", "result": "−25.0 to +87.5%"}, {"measurement": "Decrease of tumor SUV between 4 to 24 hours, mean ± SD", "setting": "[2]; overall, p=0.00002", "result": "50.7 ± 27.0", "unit": "%"}, {"measurement": "Increase of tumor:bloodpool SUV ratio between 3 and 24 h", "setting": "[2]; person, stage IV pancreatic cancer (Fig. 1)", "result": 371, "unit": "%"}, {"measurement": "Median increase in tumor:bloodpool SUV ratio from 4 to 24 hours", "setting": "[2]; population", "result": 4.8, "unit": "%"}, {"measurement": "Median increase in tumor:muscle SUV ratio from 4 to 24 hours", "setting": "[2]; population", "result": 20.9, "unit": "%"}, {"measurement": "Range of change in tumor:bloodpool SUV ratio from 4 to 24 hours", "setting": "[2]; population", "result": "−72.1 to +371.4%"}, {"measurement": "Range of change in tumor:muscle SUV ratio from 4 to 24 hours", "setting": "[2]; population", "result": "−63.2 to +257.1%"}, {"measurement": "Average increase in tumor:muscle SUV ratio from 4 to 24 hours", "setting": "[2]; population, p=0.02", "result": "52.0 ± 87.3", "unit": "%"}, {"measurement": "Average increase in tumor:bloodpool SUV ratio from 4 to 24 hours", "setting": "[2]; population, p=0.9", "result": "25.7 ± 99.9", "unit": "%"}, {"measurement": "Relative amount in plasma supernatant, GM", "setting": "[3]; 10 min after tracer injection", "result": 69.2, "unit": "%"}, {"measurement": "Relative amount in plasma supernatant, GM", "setting": "[3]; 20 min after tracer injection", "result": 51.7, "unit": "%"}, {"measurement": "Relative amount in plasma supernatant, GM", "setting": "[3]; 30 min after tracer injection", "result": 44.9, "unit": "%"}, {"measurement": "Relative amount in plasma supernatant, GM", "setting": "[3]; 1h after tracer injection", "result": 32.3, "unit": "%"}, {"measurement": "Relative amount in plasma supernatant, GM", "setting": "[3]; 4h after tracer injection", "result": 22.7, "unit": "%"}, {"measurement": "Time by which radiotracer became predominantly radiometabolites", "setting": "[3]; plasma, p.i.", "result": "≤ 1", "unit": "h"}, {"measurement": "Adverse effects", "setting": "[4]", "result": "no adverse effects"}, {"measurement": "Adverse effects", "setting": "[4]; listed as PUH71 tracer", "result": "No signs or symptoms of adverse effects"}, {"measurement": "Plasma AUC coefficient of variation", "setting": "[5]; between patients", "result": 36.6, "unit": "%"}, {"measurement": "Plasma radiotracer exposure", "setting": "[5]; from 10 minutes to 4 hours post-injection", "result": "1.7±0.6", "unit": "% ID•g•h/mL"}, {"measurement": "Blood t1/2 α, GM", "setting": "[5]; [10]", "result": 7.9, "unit": "min"}, {"measurement": "Blood t1/2 β, GM", "setting": "[5]; [10]", "result": 6.103, "unit": "h"}, {"measurement": "Plasma t1/2 α, GM", "setting": "[5]; [10]", "result": 7.0, "unit": "min"}, {"measurement": "Plasma t1/2 β, GM", "setting": "[5]; [10]", "result": 4.402, "unit": "h"}, {"measurement": "Urinary excretion of tracer", "setting": "[6]", "result": "29.5 ±10.9", "unit": "%ID"}, {"measurement": "Hepatobiliary excretion of tracer", "setting": "[6]; bisacodyl given", "result": "45.4 ±15.8", "unit": "%ID"}]}]}
